# This is one part of a sample in which hits are shown more often than they occur.
# bCat KO growth: beta-catenin-lacking colon tumor cell growth suppression | HCT116 beta-catenin knockout viability, CellTiter-Glo, 60 h; hits give low values | viability, % at 10 µM | actives 1.5% (n = 140,000) | AID 818;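 active means viability at or under a set limit, the compound median less 4 SD, cut at about 6% in these data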;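 further: 0% = Hyamine 1622 control at 20 µM and 100% = untreated cell control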
# HCT116 PTEN-null: PTEN-deleted cell growth suppression | HCT116 PTEN-null viability, CellTiter-Glo, 60 h; hits give low values | viability, % at 10 µM | actives 1.2% (n = 140,000);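 active means viability at or below a set limit, 4 SD under the median of all tested compounds, cut at about 3.7% in these data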;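 further: PTEN knockout HCT116 line with beta catenin targeted HCT116 as companion control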
# H69AR growth 86K: blocks growth of human H69AR lung tumor cells; H69AR lung tumor viability, ATP luminescence, 72 h; hits give low values; AID 598; viability, % at 10 µM; actives 6% (n = 85,000);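 active means viability at or below 40%; inactive means viability above 40%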;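 further: multidrug resistant small cell line overexpressing MRP-1 efflux transporter; 100% = mean luminescence of untreated control wells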
# HUVEC inhibit: inhibitors of human endothelial cell proliferation; HUVEC proliferation, CellTiter-Glo luminescence, 72 h; hits give low values; viability, % at 10 µM (by protocol); actives 1.1% (n = 86,000);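 active means viability at or below 30%; inactive means viability above 30%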;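 further: 100% = median luminescence of DMSO-only cell control wells on each plate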
# Fibroblast inh: blocks proliferation of human lung fibroblasts | actives 1.1% (n = 85,000) | viability, % at 10 µM | LL 47 human lung fibroblast viability, ATP luminescence; hits give low values;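 active means viability at or below 50% in the single dose screen; inactive means viability above 50%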;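 further: compound exposure lasted 72 h before the ATP readout; 100% = median luminescence of untreated cell-only wells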
#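 material = human LL 47 lung fibroblast cells | dosing = compounds added from tenfold dosing solution, 0.1% DMSO final | timing = overnight cell rest, 72 h compound treatment at 37 °C | measured by = CellTiter-Glo luminescence measuring cellular ATP | evaluation = % viability versus median cells-only luminescence | control set = cell-only wells, no compound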
# An asterisk follows results filed as active; · = not tested or not shown.
SMILES,bCat KO growth,HCT116 PTEN-null,H69AR growth 86K,HUVEC inhibit,Fibroblast inh
Cc1cccc2c1NC(=O)/C2=C\C(=O)c1cccs1,4.9*,2.2*,2.1*,29*,6.1*
CN(C)c1ccc(/C=N/NC(=O)CN(c2ccccc2Cl)S(C)(=O)=O)cc1Br,85,87,·,·,·
CCCS(=O)(=O)c1c(S(=O)(=O)CCC)c2c(C)cccn2c1C(=O)OC,90,87,52,90,96
Cc1ccc(Cl)c(NC(=O)COC(=O)c2ccccc2C(=O)c2ccc(Cl)c([N+](=O)[O-])c2)c1Cl,2.1*,2.0*,·,·,·
CC1CCCCC1NC(=O)c1ccc2c(c1)[nH]c(=O)n2C1CCCC1 (centres undefined),88,83,21*,105,92
O=C(c1ccco1)N1CCN(C(c2ccccc2Cl)c2nnnn2Cc2cccs2)CC1 (centres undefined),59,55,33*,80,73
c1ccc(Cn2nnnc2-c2ccco2)cc1,84,88,91,89,87
CCCCC1CCC(/C(N)=N/O)CC1 (centres undefined),81,91,27*,85,·
COc1cccc(-c2nnc(NC(=O)C(C)C)o2)c1,91,74,81,97,99
O=C(Nc1nnc(-c2ccc3c(c2)CCCC3)o1)C1CCCCC1,43,59,49,70,80
Cc1ccc(NC(=O)CC(O)(C(F)(F)F)C(F)(F)F)cc1,100,90,22*,110,96
CC(C)(C)OC(=O)COc1cc(OCC(=O)OC(C)(C)C)c2c(=O)cc(-c3ccccc3)oc2c1,1.5*,1.7*,·,·,·
O=C(OCc1ccccc1)/C(=C/c1cccc2ccccc12)NC(=O)c1ccccc1,76,82,·,·,·
O=C1c2ccccc2C(=O)N1OCc1ccccc1,87,101,90,94,98
COC(=O)C1=C(CN2CCc3ccccc32)NC(=O)NC1c1cc(C)ccc1C (centres undefined),58,41,34*,85,89
CC(C)CNC(=O)NC(=O)COC(=O)c1cccc(NS(=O)(=O)c2ccc(F)c(F)c2)c1,93,88,·,·,·
CCOC(=O)N1CCN(S(=O)(=O)c2ccc(C(=O)Nc3nc4c(s3)CC(C)CC4)cc2)CC1 (centres undefined),1.5*,1.2*,7.5*,17*,7.7*
CCC1(C)Cc2c(sc3nc(NN)n(C)c(=O)c23)CO1 (centres undefined),37,60,12*,77,89
Cc1ccc(S(=O)(=O)c2c(C)nn(C(C)(C)C)c2OC(=O)C(C)(C)C)cc1,75,96,95,89,96
Cc1ccc(-n2c(Cl)c(Cl)nc(Cl)c2=O)cc1,4.9*,2.5*,·,·,·
CC1CN(C2CCN(S(=O)(=O)Cc3ccccc3)CC2)CC(C)O1 (centres undefined),103,104,100,95,89
CCOc1ccc(C(=O)C(CN2CCOCC2)c2ccccc2)cc1 (centres undefined),3.1*,2.7*,·,·,·
O=C1C(C=NCCCN2CCCC2=O)=C(O)c2ccccc21,98,104,94,99,107
CC1(C)CC2CC(C)(CN2C(=O)c2cc(-c3ccccc3O)on2)C1 (centres undefined),58,47,16*,91,85
Cc1cccc(-n2c(C)cc(C(=O)NC3CCCCC3)c2C)c1,43,30,·,·,·
SMILES,bCat KO growth,HCT116 PTEN-null,H69AR growth 86K,HUVEC inhibit,Fibroblast inh
O=S(=O)(c1ccc(NC2CCCc3ccccc32)nc1)N1CCOCC1 (centres undefined),83,82,81,96,90
Cc1ccc(S(=O)(=O)N2CCC(=O)N(C(CO)C(C)C)CC2)cc1 (centres undefined),96,99,·,·,·
COC(=O)c1cn(CC(=O)N2C(C)CCCC2C)c2ccccc12 (centres undefined),96,99,75,99,109
CCSC1(SCC)N=C(N)C2(C#N)C(c3ccc(OC)c(OC)c3OC)C12C#N (centres undefined),76,85,2.1*,45,51
COC(=O)c1ccc(-c2ccco2)n1Cc1nc(-c2ccc(OC)c(OC)c2)oc1C,43,48,36*,81,89
CC(C)(C)c1ccc(C(=O)NNC(=O)c2ccc(Cl)cc2)cc1,74,73,·,·,·
CC1CCN(CC(=O)N2CCCc3c2c(=O)oc2ccc(OCc4ccccc4)cc32)CC1,9,17,33*,74,89
CCC(=O)Nc1cccc(C(=O)/C=C/c2cc(Br)ccc2OC)c1,0.8*,0.7*,·,·,·
c1ccc2c(c1)[nH]c1c(NCC3CCCO3)ncnc12 (centres undefined),72,80,70,87,93
CCCCCOC(=O)Cn1c(=O)c2c(nc(N3CCOCC3)n2C)n(C)c1=O,87,84,35*,94,96
OC(COC(c1ccc(Cl)cc1)c1ccc(Cl)cc1)CN1CCCC1 (centres undefined),9,13,25*,71,88
CCOC(=O)c1sc(=NC(=O)c2ccc(S(=O)(=O)N3CCOCC3)cc2)n(C)c1C,·,·,84,94,103
COc1ccc(CN2CCn3ncc(C(=O)Nc4cc(C)cc(C)c4)c3C2=O)cc1,78,78,50,10*,81
O=c1cc(Nc2ccc3c(c2)OCO3)[nH]c(=O)n1-c1ccc(Br)cc1,82,97,35*,76,97
CN1CCN(Cc2nc3ccccc3c(=O)n2Cc2nc(-c3ccc([N+](=O)[O-])cc3)cs2)CC1,0.8*,0.5*,·,·,·
CN1/C(=C\C(=O)c2cccs2)Sc2ccccc21,66,64,40*,71,81
O=C(Nc1ncc(Cc2ccccc2)s1)c1cccs1,82,68,69,71,81
Cc1ccc2oc(=O)c3cnn(CC(=O)Nc4ccccc4N4CCN(C)CC4)c3c2c1,19,12,62,2.1*,47*
CCCCCN1CSC(=S)N(Cc2ccccc2)C1,5.6*,3.3*,·,·,·
O=C(Nc1ccc2oc(-c3ccccc3)nc2c1)c1ccccc1F,80,94,87,101,113
CC(=O)OCC(=O)[C@H]1CC[C@H]2[C@@H]3CCC4=CC(=O)CC[C@]4(C)[C@H]3CC[C@]12C,81,88,78,54,93
Cc1ccc(Nc2nc(N)nc(CN3CCC(C)CC3)n2)c(C)c1,93,86,33*,86,94
C/C(=N\NC(=S)NCc1ccccc1)c1ccccc1,86,85,·,·,·
CCOC(=O)c1c(NC(=S)NC(=O)c2ccc(Cn3cc(Cl)cn3)o2)sc2c1CCCCC2,2.4*,6,·,·,·
Cc1ccc2[nH]c(C)c(CCNC(=O)c3cc4cc([N+](=O)[O-])ccc4oc3=O)c2c1,59,57,·,·,·
COC(=O)/C(=C(/F)Sc1cc(C)c(O)c(C)c1)C(F)(F)F,80,78,2.7*,23*,9.3*
CC1(C)Cc2c(sc3[nH]c(=S)n(Cc4ccco4)c(=O)c23)CO1,69,70,30*,80,88
COc1ccc2cc(CN(CC3COCCO3)S(=O)(=O)c3c(C)cc(C)cc3C)c(=O)[nH]c2c1 (centres undefined),85,94,·,·,·
CCOc1ccccc1C(=O)N1CCN(C(c2ccccc2)c2ccccc2)CC1,72,69,·,·,·

# Bioassay records: PubChem BioAssay, SRMLSC
